# Data reported in ChEMBL document CHEMBL4145582, “Cytotoxic and Antibacterial Eremophilane Sesquiterpenes from the Marine-Derived Fungus Cochliobolus lunatus SCSIO41401” (J Nat Prod, 2018).
# Assays:
# SGC-7901 = assay: Cytotoxicity against human SGC7901 cells after 6 days by MTT assay; assay type: functional, cell-based; details: SGC-7901, 144 h
# Summary of the method: (§1)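 HepG-2 and SGC7901 cells; growth inhibition read by MTT method, with 5-fluorouracil as positive control.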
# HepG2 = assay: Cytotoxicity against human HepG2 cells after 6 days by MTT assay; assay type: functional, cell-based; details: HepG2, 144 h; summary of the method: as §1
# Escherichia coli = assay: Antimicrobial activity against Escherichia coli ATCC 25922 after 24 hrs by serial dilution method; assay type: functional; details: ATCC 25922, 24 h
# Summary of the method: (§2)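 Serial broth dilution in 96-well microtiter plates. Compounds and controls are dissolved in DMSO as stock. Bacteria are grown overnight at 37 °C, then diluted to 10^6 cfu/mL. E. coli and S. aureus are grown in Luria–Bertani broth. P. multocida and E. rhusiopathiae are grown in trypticase soy broth with 10% calf serum. Plates are incubated at 37 °C for 24 h and read at 630 nm.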
# Staphylococcus aureus = assay: Antimicrobial activity against Staphylococcus aureus subsp. aureus Rosenbach ATCC 25923 after 24 hrs by serial dilution method; assay type: functional; details: Rosenbach ATCC 25923, 24 h; summary of the method: as §2
# [1] = tested on: Erysipelothrix rhusiopathiae; assay: Antimicrobial activity against Erysipelothrix rhusiopathiae ATCC 19414 after 24 hrs by serial dilution method; assay type: functional; details: ATCC 19414, 24 h; summary of the method: as §2
# OS-RC-2 = assay: Cytotoxicity against human OS-RC2 cells after 72 hrs by CCK8 assay; assay type: functional, cell-based; details: OS-RC-2, 72 h
# Summary of the method: (§3)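 Renal cancer lines ACHN, 786-O and OS-RC-2; cell viability read by CCK-8 assay, with sorafenib as positive control.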
# Pasteurella multocida = assay: Antimicrobial activity against Pasteurella multocida subsp. multocida ATCC 43137 after 24 hrs by serial dilution method; assay type: functional; details: ATCC 43137, 24 h; summary of the method: as §2
# ACHN = assay: Cytotoxicity against human ACHN cells after 72 hrs by CCK8 assay; assay type: functional, cell-based; summary of the method: as §3
# 786-0 = assay: Cytotoxicity against human 786-O cells after 72 hrs by CCK8 assay; assay type: functional, cell-based; details: 786-0, 72 h; summary of the method: as §3
SMILES,IC50 (SGC-7901),IC50 (HepG2),MIC (Escherichia coli),MIC (Staphylococcus aureus),MIC [1],IC50 (OS-RC-2),MIC (Pasteurella multocida),IC50 (ACHN),IC50 (786-0)
O=c1[nH]cc(F)c(=O)[nH]1 [FLUOROURACIL],12 µM,12 µM,–,–,–,–,–,–,–
C=C(CO)[C@]1(O)C[C@@]2(C)C(=CC1=O)C=CC[C@@H]2C,> 50 µM,> 50 µM,> 100 µg/mL,> 100 µg/mL,> 100 µg/mL,> 50 µM,> 100 µg/mL,> 50 µM,> 50 µM
CNC(=O)c1cc(Oc2ccc(NC(=O)Nc3ccc(Cl)c(C(F)(F)F)c3)cc2)ccn1 [SORAFENIB],–,–,–,–,–,15 µM,–,3.5 µM,5.3 µM
